Test system: Caco-2 cells
Test: Caco-2 cellular uptake study
Format: in vitro ADME, human
Settings: verapamil 50 µg/ml, 1 or 3 h
How it was run: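 Caco-2 cells (DMEM, 20% FBS, 37 °C, 5% CO2) seeded at 5 × 10⁴/well and grown 24 h. Test compound as SNEDDS or solution (equivalent CTX 5 µg/ml) given with verapamil 50 µg/ml, 1 or 3 h at 37 °C. Washed three times with ice-cold PBS, sonicated in water (100 W), lysed, spun 13,000 rpm 10 min. CTX by HPLC; handling matched the no-inhibitor uptake arm.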

Structure (SMILES): CO[C@H]1C(=O)[C@]2(C)[C@@H](OC)C[C@H]3OC[C@@]3(OC(C)=O)[C@H]2[C@H](OC(=O)c2ccccc2)[C@]2(O)C[C@H](OC(=O)[C@H](O)[C@@H](NC(=O)OC(C)(C)C)c3ccccc3)C(C)=C1C2(C)C [CTX, cabazitaxel]
- Change of Caco-2 uptake after adding P-gp inhibitor: no significant difference
